According to ChEMBL document CHEMBL1629529, “Design, synthesis, and evaluation of diarylpyridines and diarylanilines as potent non-nucleoside HIV-1 reverse transcriptase inhibitors” (J Med Chem, 2010):

Test system: MT2
Test: Cytotoxicity in human MT2 cells after 4 day by XTT assay
Assay type: cell-based
Conditions: mt2, 96 h; call rule not given here
Method in brief: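 MT-2 cells (5 · 10^5/mL) were mixed with an equal volume of graded compound concentrations and incubated 4 days at 37 °C. XTT solution (1 mg/mL) containing 0.02 μM phenazine methosulphate was then added. After 4 h, absorbance at 450 nm was read.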

| Compound | CC50 |
| --- | --- |
| Cc1cc(/C=C/C#N)cc(C)c1Oc1ccc(N)c(Nc2ccc(C#N)cc2)n1 | 5630 nM |
| CC(=O)/C=C/c1cc(C)c(Oc2cc(Nc3ccc(C#N)cc3)c([N+](=O)[O-])cc2[N+](=O)[O-])c(C)c1 | > 100000 nM |
| Cc1cc(/C=C/C#N)cc(C)c1Oc1cc(Nc2ccc(C#N)cc2)c([N+](=O)[O-])cc1[N+](=O)[O-] | 21700 nM |
| Cc1cc(/C=C/C#N)cc(C)c1Oc1cc(Nc2ccc(C#N)cc2)c(N)cc1[N+](=O)[O-] | 88200 nM |
| Cc1cc(/C=C/C#N)cc(C)c1Oc1cc(Nc2ccc(C#N)cc2)c(N)cc1N | 18900 nM |
| Cc1cc(C#N)cc(C)c1Oc1ccc(N)c(Nc2ccc(C#N)cc2)n1 | > 100000 nM |
| Cc1cc(C#N)cc(C)c1Oc1nc(Nc2ccc(C#N)cc2)nc(N)c1Br [ETRAVIRINE] | 50700 nM |

Test system: not listed separately
Test: Cytotoxicity in human TZM-bl cells after 4 day by XTT assay
Assay type: cell-based
Conditions: 96 h

| Compound | CC50 |
| --- | --- |
| Cc1cc(/C=C/C#N)cc(C)c1Oc1ccc(N)c(Nc2ccc(C#N)cc2)n1 | 9750 nM |
| CC(=O)/C=C/c1cc(C)c(Oc2cc(Nc3ccc(C#N)cc3)c([N+](=O)[O-])cc2[N+](=O)[O-])c(C)c1 | 24400 nM |
| Cc1cc(/C=C/C#N)cc(C)c1Oc1cc(Nc2ccc(C#N)cc2)c([N+](=O)[O-])cc1[N+](=O)[O-] | > 44000 nM |
| Cc1cc(/C=C/C#N)cc(C)c1Oc1cc(Nc2ccc(C#N)cc2)c(N)cc1[N+](=O)[O-] | > 47100 nM |
| Cc1cc(/C=C/C#N)cc(C)c1Oc1cc(Nc2ccc(C#N)cc2)c(N)cc1N | 14400 nM |
| Cc1cc(C#N)cc(C)c1Oc1nc(Nc2ccc(C#N)cc2)nc(N)c1Br [ETRAVIRINE] | 8960 nM |

Test system: Human immunodeficiency virus 1
Test: Antiviral activity against multidrug resistant HIV1 A17 containing reverse transcripatseK103N and Y181C mutation infected in human MT2 cells assessed as reduction in p24 antigen level after 4 days by ELISA
Assay type: functional, organism-based
Conditions: Human immunodeficiency virus 1, A17, MT2, 96 h
Method in brief: (§1)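 MT-2 cells (10^4/well) were infected with 100 TCID50 virus in RPMI 1640 with 10% FBS, with or without graded compound concentrations, overnight. Supernatant was then replaced with compound-free medium. On day 4 post-infection, supernatant was mixed 1:1 with 5% Triton X-100 and p24 antigen was quantified by ELISA. Percent inhibition was converted to EC50 with CalcuSyn. Tested at least in triplicate.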

| Compound | EC50 |
| --- | --- |
| Cc1cc(/C=C/C#N)cc(C)c1Oc1ccc(N)c(Nc2ccc(C#N)cc2)n1 | 200 nM |
| Cc1cc(/C=C/C#N)cc(C)c1Oc1cc(Nc2ccc(C#N)cc2)c(N)cc1[N+](=O)[O-] | 95 nM |
| Cc1cc(/C=C/C#N)cc(C)c1Oc1cc(Nc2ccc(C#N)cc2)c(N)cc1N | 3050 nM |
| C#Cc1cc(C)c(Oc2ccc([N+](=O)[O-])c(Nc3ccc(C#N)cc3)n2)c(C)c1 | > 10000 nM |
| C#Cc1cc(C)c(Oc2ccc(N)c(Nc3ccc(C#N)cc3)n2)c(C)c1 | 1430 nM |
| Cc1cc(I)cc(C)c1Oc1ccc(N)c(Nc2ccc(C#N)cc2)n1 | 1930 nM |
| Cc1cc(C#N)cc(C)c1Oc1ccc(N)c(Nc2ccc(C#N)cc2)n1 | 390 nM |
| Cc1cc(I)cc(C)c1Oc1ccc([N+](=O)[O-])c(Nc2ccc(C#N)cc2)n1 | > 10000 nM |
| Cc1cc(C#N)cc(C)c1Oc1nc(Nc2ccc(C#N)cc2)nc(N)c1Br [ETRAVIRINE] | 330 nM |

Test system: Human immunodeficiency virus 1
Test: Antiviral activity against multidrug resistant HIV1 RTMDR containing reverse transcriptase L74V, M41L, V106A and T215Y mutant infected in human TZM-bl cells after 4 days by luciferase reporter gene assay
Assay type: functional, organism-based
Conditions: Human immunodeficiency virus 1, RTMDR, 96 h

| Compound | EC50 |
| --- | --- |
| Cc1cc(/C=C/C#N)cc(C)c1Oc1ccc(N)c(Nc2ccc(C#N)cc2)n1 | 0.59 nM |
| Cc1cc(/C=C/C#N)cc(C)c1Oc1cc(Nc2ccc(C#N)cc2)c(N)cc1[N+](=O)[O-] | 0.87 nM |
| Cc1cc(/C=C/C#N)cc(C)c1Oc1cc(Nc2ccc(C#N)cc2)c(N)cc1N | 2 nM |
| C#Cc1cc(C)c(Oc2ccc([N+](=O)[O-])c(Nc3ccc(C#N)cc3)n2)c(C)c1 | 215 nM |
| C#Cc1cc(C)c(Oc2ccc(N)c(Nc3ccc(C#N)cc3)n2)c(C)c1 | 9 nM |
| Cc1cc(C#N)cc(C)c1Oc1nc(Nc2ccc(C#N)cc2)nc(N)c1Br [ETRAVIRINE] | 1 nM |

Test system: Human immunodeficiency virus 1
Test: Resistance index, ratio of EC50 for multidrug resistant HIV1 RTMDR to EC50 for wild type HIV1 NL4-3
Assay type: functional
Conditions: not given

| Compound | Ratio EC50 |
| --- | --- |
| Cc1cc(/C=C/C#N)cc(C)c1Oc1ccc(N)c(Nc2ccc(C#N)cc2)n1 | 0.83 |
| Cc1cc(/C=C/C#N)cc(C)c1Oc1cc(Nc2ccc(C#N)cc2)c(N)cc1[N+](=O)[O-] | 2.29 |
| Cc1cc(/C=C/C#N)cc(C)c1Oc1cc(Nc2ccc(C#N)cc2)c(N)cc1N | 0.47 |
| C#Cc1cc(C)c(Oc2ccc([N+](=O)[O-])c(Nc3ccc(C#N)cc3)n2)c(C)c1 | 1.94 |
| C#Cc1cc(C)c(Oc2ccc(N)c(Nc3ccc(C#N)cc3)n2)c(C)c1 | 1.34 |
| Cc1cc(I)cc(C)c1Oc1ccc(N)c(Nc2ccc(C#N)cc2)n1 | 0.67 |
| Cc1cc(C#N)cc(C)c1Oc1ccc(N)c(Nc2ccc(C#N)cc2)n1 | 1.41 |
| Cc1cc(I)cc(C)c1Oc1ccc([N+](=O)[O-])c(Nc2ccc(C#N)cc2)n1 | 1.55 |

Test system: not listed separately
Test: Selectivity index, ratio of CC50 for human TZM-bl cells to EC50 for HIV1 NL4-3
Assay type: toxicity, cell-based
Conditions: tzm-bl

| Compound | Ratio CC50/EC50 |
| --- | --- |
| Cc1cc(/C=C/C#N)cc(C)c1Oc1ccc(N)c(Nc2ccc(C#N)cc2)n1 | 13732 |
| CC(=O)/C=C/c1cc(C)c(Oc2cc(Nc3ccc(C#N)cc3)c([N+](=O)[O-])cc2[N+](=O)[O-])c(C)c1 | 167 |
| Cc1cc(/C=C/C#N)cc(C)c1Oc1cc(Nc2ccc(C#N)cc2)c([N+](=O)[O-])cc1[N+](=O)[O-] | > 453 |
| Cc1cc(/C=C/C#N)cc(C)c1Oc1cc(Nc2ccc(C#N)cc2)c(N)cc1[N+](=O)[O-] | > 123842 |
| Cc1cc(/C=C/C#N)cc(C)c1Oc1cc(Nc2ccc(C#N)cc2)c(N)cc1N | 3356 |
| Cc1cc(C#N)cc(C)c1Oc1ccc(N)c(Nc2ccc(C#N)cc2)n1 | 13206 |

Test system: Human immunodeficiency virus 1
Test: Antiviral activity against HIV1 3B infected in human MT2 cells assessed as reduction in p24 antigen level after 4 days by ELISA
Assay type: functional, organism-based
Conditions: Human immunodeficiency virus 1, 3B, MT2, 96 h; read-out: EC50
Method in brief: as §1

| Compound | EC50 |
| --- | --- |
| Cc1cc(/C=C/C#N)cc(C)c1Oc1ccc(N)c(Nc2ccc(C#N)cc2)n1 | < 14 nM |
| CC(=O)/C=C/c1cc(C)c(Oc2cc(Nc3ccc(C#N)cc3)c([N+](=O)[O-])cc2[N+](=O)[O-])c(C)c1 | 350 nM |
| Cc1cc(/C=C/C#N)cc(C)c1Oc1cc(Nc2ccc(C#N)cc2)c([N+](=O)[O-])cc1[N+](=O)[O-] | 370 nM |
| Cc1cc(/C=C/C#N)cc(C)c1Oc1cc(Nc2ccc(C#N)cc2)c(N)cc1[N+](=O)[O-] | < 14 nM |
| Cc1cc(/C=C/C#N)cc(C)c1Oc1cc(Nc2ccc(C#N)cc2)c(N)cc1N | < 14 nM |
| Cc1cc(C#N)cc(C)c1Oc1ccc(N)c(Nc2ccc(C#N)cc2)n1 | 15 nM |
| Cc1cc(C#N)cc(C)c1Oc1nc(Nc2ccc(C#N)cc2)nc(N)c1Br [ETRAVIRINE] | 41 nM |

Same assay, conditions: mt2

| Compound | EC50 |
| --- | --- |
| Cc1cc(C#CC2CC2)cc(C)c1Oc1ccc([N+](=O)[O-])c(Nc2ccc(C#N)cc2)n1 | Not Active |

Test system: Human immunodeficiency virus 1
Test: Resistance index, ratio of EC50 for multidrug resistant HIV1 A17 to EC50 for wild type HIV1 3B
Assay type: functional
Conditions: not given

| Compound | Ratio EC50 |
| --- | --- |
| Cc1cc(/C=C/C#N)cc(C)c1Oc1ccc(N)c(Nc2ccc(C#N)cc2)n1 | 14 |
| Cc1cc(/C=C/C#N)cc(C)c1Oc1cc(Nc2ccc(C#N)cc2)c(N)cc1[N+](=O)[O-] | 6.79 |
| Cc1cc(/C=C/C#N)cc(C)c1Oc1cc(Nc2ccc(C#N)cc2)c(N)cc1N | 128 |
| C#Cc1cc(C)c(Oc2ccc([N+](=O)[O-])c(Nc3ccc(C#N)cc3)n2)c(C)c1 | > 40 |
| C#Cc1cc(C)c(Oc2ccc(N)c(Nc3ccc(C#N)cc3)n2)c(C)c1 | 34 |
| Cc1cc(I)cc(C)c1Oc1ccc(N)c(Nc2ccc(C#N)cc2)n1 | 36 |
| Cc1cc(C#N)cc(C)c1Oc1ccc(N)c(Nc2ccc(C#N)cc2)n1 | 26 |
| Cc1cc(I)cc(C)c1Oc1ccc([N+](=O)[O-])c(Nc2ccc(C#N)cc2)n1 | >127 |

Test system: Human immunodeficiency virus 1
Test: Antiviral activity against HIV1 NL4-3 infected in human TZM-bl cells after 2 days by luciferase reporter gene assay
Conditions: Human immunodeficiency virus 1, NL4-3, TZM-bl, 48 h; read-out: EC50

| Compound | EC50 |
| --- | --- |
| Cc1cc(C#CC2CC2)cc(C)c1Oc1ccc([N+](=O)[O-])c(Nc2ccc(C#N)cc2)n1 | > 47200 nM |
| Cc1cc(/C=C/C#N)cc(C)c1Oc1ccc(N)c(Nc2ccc(C#N)cc2)n1 | 0.71 nM |
| CC(=O)/C=C/c1cc(C)c(Oc2cc(Nc3ccc(C#N)cc3)c([N+](=O)[O-])cc2[N+](=O)[O-])c(C)c1 | 146 nM |
| Cc1cc(/C=C/C#N)cc(C)c1Oc1cc(Nc2ccc(C#N)cc2)c([N+](=O)[O-])cc1[N+](=O)[O-] | 97.1 nM |
| Cc1cc(/C=C/C#N)cc(C)c1Oc1cc(Nc2ccc(C#N)cc2)c(N)cc1[N+](=O)[O-] | 0.38 nM |
| Cc1cc(/C=C/C#N)cc(C)c1Oc1cc(Nc2ccc(C#N)cc2)c(N)cc1N | 4.3 nM |

Test system: not listed separately
Test: Selectivity index, ratio of CC50 for human MT2 cells to EC50 for HIV1 3B
Assay type: toxicity, cell-based
Conditions: mt2
Method in brief: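 SI = CC50/EC50 (p24 ELISA). XTT (1 mg/mL) containing 0.02 μM PMS was added for 4 h, then absorbance was read at 450 nm. CC50 was calculated with CalcuSyn.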

| Compound | Ratio CC50/EC50 |
| --- | --- |
| Cc1cc(/C=C/C#N)cc(C)c1Oc1ccc(N)c(Nc2ccc(C#N)cc2)n1 | > 402 |
| CC(=O)/C=C/c1cc(C)c(Oc2cc(Nc3ccc(C#N)cc3)c([N+](=O)[O-])cc2[N+](=O)[O-])c(C)c1 | > 286 |
| Cc1cc(/C=C/C#N)cc(C)c1Oc1cc(Nc2ccc(C#N)cc2)c([N+](=O)[O-])cc1[N+](=O)[O-] | 59.35 |
| Cc1cc(/C=C/C#N)cc(C)c1Oc1cc(Nc2ccc(C#N)cc2)c(N)cc1[N+](=O)[O-] | > 6298 |
| Cc1cc(/C=C/C#N)cc(C)c1Oc1cc(Nc2ccc(C#N)cc2)c(N)cc1N | > 1353 |
| Cc1cc(C#N)cc(C)c1Oc1ccc(N)c(Nc2ccc(C#N)cc2)n1 | > 6667 |
